Results as given in ChEMBL document CHEMBL1141901, “1-Aryl-4,6-diamino-1,2-dihydrotriazine as antimalarial agent: a new synthetic route” (Bioorg Med Chem Lett, 2005).

Experiments:
Plasmodium falciparum [1] = experiment: Inhibitory concentration against Plasmodium falciparum
Plasmodium falciparum [2] = experiment: Inhibitory concentration sensitive Plasmodium falciparum FJB-D9; format: functional
Method in brief: (§1)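 P. falciparum field isolates (collected from patients, 1990) grown in RPMI 1640 lacking p-aminobenzoic acid and folic acid, with 25 mM HEPES, bicarbonate and 10% human AB+ serum. Compounds tested over 0.0005–100 range, 30 h at 37 °C in candle jar. Schizonts (≥8 nuclei) per 200 asexual parasites counted microscopically in duplicate wells. Inhibition as (1 − Nt/Nc)×100. IC50/IC90 taken from these values.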

[3] = Inhibitory concentration against Plasmodium falciparum
[4] = Inhibitory concentration against cycloguanil sensitive Plasmodium falciparum FJB-D9; format: functional
Method in brief: as §1

Structure (SMILES) | IC90 (Plasmodium falciparum [1]) [µM] | IC90 (Plasmodium falciparum [2]) [µM] | IC50 [3] [µM] | IC50 [4] [µM]
CCc1nc(N)nc(N)c1-c1ccc(Cl)cc1 [PYRIMETHAMINE] | 0.028 | 0.006 | 0.005 | 0.0016
NC1=NC(c2ccccc2)N(c2ccccn2)C(N)=N1 (stereo unspecified) | – | – | 52.9 | 81
NC1=NC(c2ccccc2)N(c2ccc(F)c(Cl)c2)C(N)=N1 (stereo unspecified) | – | – | 81.9 | 87.6
Cc1ccc(N2CN=C(N)N=C2N)cc1 | – | – | 501 | 584
NC1=NCN(c2ccccn2)C(N)=N1 | – | – | 629 | 618
NC1=NCN(c2ccc(F)c(Cl)c2)C(N)=N1 | 49.5 | 47.6 | 14.7 | 17.3
